Drawing on ChEMBL document CHEMBL1145867, “Muraymycins, novel peptidoglycan biosynthesis inhibitors: synthesis and SAR of their analogues” (2003), this text covers MIC and Inhibitory activity for three compounds.

≈ marks a conversion by molar mass, not a printed value. Calls of active or inactive are those of the source.

Usually MIC stands for the smallest concentration in the dilution series that meets the test's criterion for growth inhibition.

The subject of test [1] is Staphylococcus sp. The experiment in a line: In vitro antimicrobial activity against Coagulase-negative staphylococcus GC 4538 at 32 ug/ml soluble peptidoglycan. It is filed as functional.
Test [2] relates to Staphylococcus aureus. The experiment in a line: In vitro antimicrobial activity against Staphylococcus aureus GC 4536 at 32 ug/ml soluble peptidoglycan. In kind it is functional.
Test [3] concerns Staphylococcus aureus. The experiment in a line: In vitro antimicrobial activity against Staphylococcus aureus GC 1131 at 32 ug/ml soluble peptidoglycan. In kind it is functional.
In test [4] the test system is Staphylococcus sp. The experiment in a line: In vitro antimicrobial activity against CNS GC 4538 at 32 ug/ml soluble peptidoglycan. It is filed as functional.
The test system of test [5] is Enterococcus faecalis. The experiment in a line: In vitro antimicrobial activity against Enterococcus faecalis GC 842 at 32 ug/ml soluble peptidoglycan. It is filed as functional.
Test [6] relates to Staphylococcus sp. The experiment in a line: In vitro antimicrobial activity against CNS GC 4547 at 32 ug/ml soluble peptidoglycan. It is filed as functional.
Test [7] has as its system Candida albicans. The experiment in a line: In vitro antimicrobial activity against Candida albicans […] at 32 ug/ml soluble peptidoglycan. It is filed as functional.
For test [8], the system named is Enterococcus faecalis. The experiment in a line: In vitro antimicrobial activity against Enterococcus faecalis GC 4555 at 32 ug/ml soluble peptidoglycan. It is filed as functional.
Test [9] has as its system Bacteria. The experiment in a line: In vitro antimicrobial activity against gram-negative organisms (10).
Test [10] relates to Enterococcus faecalis. Nature of the test: In vitro antimicrobial activity against Enterococcus faecalis GC 2242 at 32 ug/ml soluble peptidoglycan. It is filed as functional.
The test system of test [11] is Staphylococcus aureus. Nature of the test: In vitro antimicrobial activity against Staphylococcus aureus GC 2216 at 32 ug/ml soluble peptidoglycan. In kind it is functional.
A short description of test [12]: The inhibitory activity of compound against MraY or MurG at 100 ug/mL;Inhibit.
Test [13] can be described thus: The inhibitory activity of compound against MraY or MurG at 50 ug/mL; Inhibit.
The subject of test [14] is Morganella morganii. The experiment in a line: In vitro antimicrobial activity against Morganella morganii GC 4531. It is filed as functional. A digest of the protocol:
(§1)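 Broth microdilution per NCCLS guidance. Serial dilutions of each agent in microtiter plates are inoculated with each organism to 10⁵ CFU/mL and incubated 18–22 h at 35 C in ambient air. MIC is the lowest concentration giving complete growth inhibition, judged by the unaided eye.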

Test [15] concerns Klebsiella pneumoniae. Nature of the test: In vitro antimicrobial activity against Klebsiella pneumoniae GC 4534. In kind it is functional. A digest of the protocol:
as §1

The subject of test [16] is Enterococcus faecalis. The experiment in a line: In vitro antimicrobial activity against Enterococcus faecalis GC 2242. In kind it is functional. A digest of the protocol:
as §1

A short description of test [17]: The inhibitory activity of compound against MraY or MurG at 25 ug/mL; No Inhibition.
A short description of test [18]: The inhibitory activity of compound against MraY or MurG at 12.5 ug/mL; No Inhibition.
The subject of test [19] is Escherichia coli. Nature of the test: In vitro antimicrobial activity against Escherichia coli GC 4559. In kind it is functional. A digest of the protocol:
as §1

In test [20] the test system is Staphylococcus aureus. Nature of the test: In vitro antimicrobial activity against Staphylococcu aureus GC 4536. It is filed as functional. An outline of the steps:
as §1

Test [21] concerns Pseudomonas aeruginosa. The experiment in a line: In vitro antimicrobial activity against Pseudomonas aeruginosa GC 4532. It is filed as functional. A digest of the protocol:
as §1

The test system of test [22] is Enterococcus faecalis. Nature of the test: In vitro antimicrobial activity against Enterococcus faecalis GC 4555. In kind it is functional. An outline of the steps: as §1
For test [23], the system named is Staphylococcus sp. Nature of the test: In vitro antimicrobial activity against CNS GC 4547. In kind it is functional. A digest of the protocol:
as §1

For test [24], the system named is Enterococcus sp. The experiment in a line: In vitro antimicrobial activity against Enterococci. It is filed as functional. A digest of the protocol: as §1
Test [25] has as its system Staphylococcus aureus. Nature of the test: In vitro antimicrobial activity against Staphylococcu aureus GC 2216. It is filed as functional. A digest of the protocol: as §1
Test [26] relates to Bacteria. The experiment in a line: In vitro antimicrobial activity against gram-negative organisms (10). In kind it is functional. An outline of the steps: as §1
Test [27] relates to Escherichia coli. Nature of the test: In vitro antimicrobial activity against Escherichia coli GC 2214. In kind it is functional. A digest of the protocol: as §1
Test [28] deals with Serratia marcescens. The experiment in a line: In vitro antimicrobial activity against Serratia marcescens GC 4077. In kind it is functional. A digest of the protocol: as §1
The nature of test [29]: The inhibitory activity of compound against MraY or MurG at 6.25 ug/mL; No Inhibition.
For test [30], the system named is Pseudomonas aeruginosa. Nature of the test: In vitro antimicrobial activity against Pseudomonas aeruginosa GC 2214. It is filed as functional. An outline of the steps: as §1
For test [31], the system named is Escherichia coli. Nature of the test: In vitro antimicrobial activity against Escherichia coli GC 3226. In kind it is functional. A digest of the protocol: as §1
In test [32] the test system is Enterococcus faecalis. Nature of the test: In vitro antimicrobial activity against Enterococcus faecalis GC 842. In kind it is functional. An outline of the steps:
as §1

For test [33], the system named is Escherichia coli. Nature of the test: In vitro antimicrobial activity against Escherichia coli GC 4560. It is filed as functional. An outline of the steps:
as §1

Test [34] concerns Candida albicans. Nature of the test: In vitro antimicrobial activity against Candida albicans GC 3066. It is filed as functional. A digest of the protocol: as §1
Test [35] relates to Staphylococcus aureus. Nature of the test: In vitro antimicrobial activity against Staphylococcu aureus GC 1131. In kind it is functional. An outline of the steps: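 Broth dilution per NCCLS recommendations. Serial dilutions in microtiter plates inoculated to 10⁵ CFU/mL, then incubated 18–22 h at 35 C in ambient air. MIC taken as the lowest concentration giving complete growth inhibition by unaided eye.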

Test [36] concerns Staphylococcus sp. The experiment in a line: In vitro antimicrobial activity against CNS GC 4538. In kind it is functional. An outline of the steps:
as §1

The subject of test [37] is Enterobacter cloacae. Nature of the test: In vitro antimicrobial activity against Enterobacter cloacae GC 3783. In kind it is functional. A digest of the protocol:
as §1

For test [38], the system named is Staphylococcus sp. The experiment in a line: In vitro antimicrobial activity against Staphylococci. It is filed as functional, staphyl ococcus species. A digest of the protocol:
as §1

Test [39] is described as follows: The inhibitory activity of compound against MraY or MurG at 25 ug/mL; No inhibition.
Test [40] is described as follows: The inhibitory activity of compound against MraY or MurG at 12.5 ug/mL; No inhibition.
The nature of test [41]: The inhibitory activity of compound against MraY or MurG at 50 ug/mL; No inhibition.
The nature of test [42]: The inhibitory activity of compound against MraY or MurG at 6.25 ug/mL; No inhibition.
Test [43] can be described thus: The inhibitory activity of compound against MraY or MurG at 100 ug/mL; Inhibit.

For `COc1ccc(Cn2c(=O)ccn([C@@H]3OC([C@H](O)[C@H](NCCCNC(=O)[C@H](NC(=O)OCc4ccccc4)C(C)O)C(=O)OC(C)(C)C)[C@@H](O[Si](C)(C)C(C)(C)C)[C@H]3O[Si](C)(C)C(C)(C)C)c2=O)cc1` (stereo not given in full), the MIC is greater than 128 µg/mL in [1]; greater than 128 µg/mL in test [2]; greater than 128 µg/mL in test [3]; greater than 128 µg/mL in test [4]; 128 µg/mL (≈ 126 µM) in [5]; greater than 128 µg/mL in test [6]. The MIC in test [7] was 128 µg/mL (≈ 126 µM); in [8], greater than 128 µg/mL; in test [9] it was greater than 128 µg/mL; in [10] it was greater than 128 µg/mL; in test [11] it was greater than 128 µg/mL.

As for `COc1ccc(Cn2c(=O)ccn([C@@H]3OC([C@H](O)[C@H](NCCCNC(=O)[C@H](N)C(O)C(C)C)C(=O)OC(C)(C)C)[C@@H](O[Si](C)(C)C(C)(C)C)[C@H]3O[Si](C)(C)C(C)(C)C)c2=O)cc1` (stereo not given in full), the Inhibitory activity result in test [12] and in test [13] was “Inhibit” in each case. Besides, the MIC in test [14] is greater than 128 µg/mL; in [15], greater than 128 µg/mL; in test [16], 4 µg/mL (≈ 4.4 µM); in [19] it was greater than 128 µg/mL; in test [20], 16 µg/mL (≈ 17.6 µM); in test [21] it was greater than 128 µg/mL. Also, the MIC in [22] was 4 µg/mL (≈ 4.4 µM); in test [23] it was 16 µg/mL (≈ 17.6 µM); in [24] it was 128 µg/mL (≈ 141 µM); in test [25], 4 µg/mL (≈ 4.4 µM); in test [26] it was greater than 128 µg/mL; in test [27], greater than 128 µg/mL. Besides, the MIC in test [28] was greater than 128 µg/mL; in test [30], greater than 128 µg/mL; in test [31], greater than 128 µg/mL; in test [32] it was 8 µg/mL (≈ 8.81 µM); in [33] it was greater than 128 µg/mL; in [34] it was greater than 128 µg/mL. In addition, the MIC in test [35] is 4 µg/mL (≈ 4.4 µM); in [36], 4 µg/mL (≈ 4.4 µM); in [36] (Staphylococcus sp., read-out: MIC), 4 µg/mL (≈ 4.4 µM); in test [37], greater than 128 µg/mL; in test [38], 4 µg/mL (≈ 4.4 µM). The Inhibitory activity result in test [17], in test [18] and in test [29] was “inactive” throughout.

With `COc1ccc(Cn2c(=O)ccn([C@@H]3OC([C@H](O)[C@H](NCCCNC(=O)[C@H](N)C(C)O)C(=O)OC(C)(C)C)[C@@H](O[Si](C)(C)C(C)(C)C)[C@H]3O[Si](C)(C)C(C)(C)C)c2=O)cc1` (stereo not given in full), the MIC in test [1] was found to be 4 µg/mL (≈ 4.54 µM); in test [2], 4 µg/mL (≈ 4.54 µM); in test [3], 8 µg/mL (≈ 9.09 µM); in test [4], 4 µg/mL (≈ 4.54 µM); in test [5] it was 4 µg/mL (≈ 4.54 µM); in [6] it was 8 µg/mL (≈ 9.09 µM). Moreover, the MIC is greater than 128 µg/mL in test [7]; 4 µg/mL (≈ 4.54 µM) in test [8]; greater than 128 µg/mL in [9]; 8 µg/mL (≈ 9.09 µM) in [10]; 4 µg/mL (≈ 4.54 µM) in test [11]. Also, the Inhibitory activity entry in test [39], in test [40], in [41] and in test [42] was “inactive” in each case. Besides, the Inhibitory activity entry in test [43] is “Inhibit”.
